This note sets out measurements from ChEMBL document CHEMBL3259666, “Discovery of a neuroprotective chemical, (S)-N-(3-(3,6-dibromo-9H-carbazol-9-yl)-2-fluoropropyl)-6-methoxypyridin-2-amine [(-)-P7C3-S243], with improved druglike properties” (J Med Chem, 2014).

What is called IC50 is the concentration that inhibits the measured activity by half. A lower IC50 goes with greater potency in that assay. Broadly, the inhibition is the drop in the measured response relative to a control, in per cent. A higher inhibition goes with a strong effect.

Series [1] has as its system Mus musculus. As to the kind of experiment: Neuroprotective activity in wild type C57BL/J6 mouse assessed as survival of newborn hippocampal neurons at 10 uM, icv administered for 7 days by BrdU staining-based immunohistochemical analysis relative to vehicle-treated control. The class given is functional, organism-based. The gist of the method:
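Adult (12 week old) C57BL/J6 mice, environmentally deprived; compound infused via osmotic minipump into left lateral ventricle at 0.5 μL/h for 7 days. BrdU IP 50 mg kg–1 day–1 for 6 days during infusion; perfusion 24 h after last BrdU. BrdU+ cells in SGZ/dentate gyrus of contralateral hemisphere counted in every fifth 40 μm section, normalized to dentate gyrus volume; mean ± SEM.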

A short description of series [2]: Protein binding in plasma (unknown origin) by ultracentrifugation method. The class given is ADME, cell-free. The following applies: read-out: PPB.
The test system of series [3] is Mus musculus. As to the kind of experiment: Neuroprotective activity in substantia nigra of C57Bl/6 mouse neurogenesis model assessed as protection from MPTP-induced cell death in mature neurons at 5 mg/kg/day, ip bid administered for 21 days by immunohistochemical analysis relative to vehicle-treated control. The class given is functional, organism-based. The gist of the method: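 MPTP model in adult male C57Bl/6 mice, individually housed 1 week. MPTP free base 30 mg/kg/day IP for 5 days. From day 6 (24 h after the last MPTP dose), compound or vehicle given IP twice daily for 21 days. Mice were then perfused with 4% paraformaldehyde. SNc sectioned at 30 μm intervals and every fourth section stained for TH (DAB, hematoxylin counterstain). TH+ cells counted blinded; mean ± SEM, compared with vehicle + MPTP.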

Series [4] relates to Mus musculus. As to the kind of experiment: Neuroprotective activity in wild type C57BL/J6 mouse assessed as survival of newborn hippocampal neurons at 0.1 to 10 uM, icv administered for 7 days by BrdU staining-based microscopy relative to vehicle-treated control. It counts as functional, organism-based. The essentials: (§1)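 Adult (12-week) wild-type C57BL/J6 mice. Compound infused ICV into the left lateral ventricle by osmotic minipump at 0.5 μL/h for 7 days, with BrdU 50 mg/kg/day IP for 6 days. Perfused 24 h after the last BrdU dose. BrdU antigen unmasked (formamide/SSC at 65 °C, then 2 M HCl); anti-BrdU staining. BrdU+ cells in the contralateral dentate gyrus SGZ counted in every fifth 40 μm section and normalised to dentate gyrus volume.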
A general note: Incorporation of labelled thymidine or its analogues reports DNA synthesis.

Series [5] deals with Cytochrome P450 2C9 (Homo sapiens, UniProt P11712). As to the kind of experiment: Inhibition of CYP2C9 (unknown origin). The class given is ADME.
Cytochrome P450 2C9, sequence (P11712 whole entry): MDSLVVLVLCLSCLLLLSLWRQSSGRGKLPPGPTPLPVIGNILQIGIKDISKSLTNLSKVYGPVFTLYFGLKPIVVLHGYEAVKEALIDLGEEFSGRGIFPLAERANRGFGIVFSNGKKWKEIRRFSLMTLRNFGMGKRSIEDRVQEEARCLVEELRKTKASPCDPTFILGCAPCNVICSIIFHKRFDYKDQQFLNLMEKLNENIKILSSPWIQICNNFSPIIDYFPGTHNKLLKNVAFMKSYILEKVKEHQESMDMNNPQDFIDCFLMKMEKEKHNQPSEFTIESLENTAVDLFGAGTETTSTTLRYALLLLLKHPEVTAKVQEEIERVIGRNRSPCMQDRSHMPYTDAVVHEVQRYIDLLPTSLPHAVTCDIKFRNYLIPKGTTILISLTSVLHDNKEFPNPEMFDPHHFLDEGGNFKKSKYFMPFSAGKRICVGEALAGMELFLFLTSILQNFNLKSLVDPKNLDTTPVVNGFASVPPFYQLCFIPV
Series [6] addresses Cytochrome P450 2C19 (Homo sapiens, UniProt P33261). As to the kind of experiment: Inhibition of CYP2C19 (unknown origin). It counts as ADME.
Series [7] deals with Cytochrome P450 2D6 (Homo sapiens, UniProt P10635). As to the kind of experiment: Inhibition of CYP2D6 (unknown origin). The class given is ADME.
Cytochrome P450 2D6, sequence (P10635 whole entry): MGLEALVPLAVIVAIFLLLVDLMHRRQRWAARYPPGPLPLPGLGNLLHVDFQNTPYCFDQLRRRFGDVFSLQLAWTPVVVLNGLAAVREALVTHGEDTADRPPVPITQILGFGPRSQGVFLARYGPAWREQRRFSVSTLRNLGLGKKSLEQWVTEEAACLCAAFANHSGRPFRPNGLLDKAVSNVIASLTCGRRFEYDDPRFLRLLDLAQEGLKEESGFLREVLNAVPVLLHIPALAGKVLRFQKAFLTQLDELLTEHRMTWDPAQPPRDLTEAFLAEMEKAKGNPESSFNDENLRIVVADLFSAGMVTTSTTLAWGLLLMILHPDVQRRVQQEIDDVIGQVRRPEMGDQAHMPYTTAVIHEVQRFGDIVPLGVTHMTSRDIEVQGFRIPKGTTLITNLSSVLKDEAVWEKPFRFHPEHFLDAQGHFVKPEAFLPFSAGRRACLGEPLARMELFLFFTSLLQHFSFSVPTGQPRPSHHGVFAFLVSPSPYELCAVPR
Series [8] deals with NCI-H2122. As to the kind of experiment: Cytotoxicity against human NCI-H2122 cells. It counts as cell-based.
Series [9] concerns the target Cytochrome P450 3A4 (Homo sapiens, UniProt P08684). Kind of series: Inhibition of CYP3A4 (unknown origin). It counts as ADME.
The target in series [10] is T1, Cytochrome P450 2B6 (Homo sapiens, UniProt P20813).
T1 sequence (P20813 whole entry): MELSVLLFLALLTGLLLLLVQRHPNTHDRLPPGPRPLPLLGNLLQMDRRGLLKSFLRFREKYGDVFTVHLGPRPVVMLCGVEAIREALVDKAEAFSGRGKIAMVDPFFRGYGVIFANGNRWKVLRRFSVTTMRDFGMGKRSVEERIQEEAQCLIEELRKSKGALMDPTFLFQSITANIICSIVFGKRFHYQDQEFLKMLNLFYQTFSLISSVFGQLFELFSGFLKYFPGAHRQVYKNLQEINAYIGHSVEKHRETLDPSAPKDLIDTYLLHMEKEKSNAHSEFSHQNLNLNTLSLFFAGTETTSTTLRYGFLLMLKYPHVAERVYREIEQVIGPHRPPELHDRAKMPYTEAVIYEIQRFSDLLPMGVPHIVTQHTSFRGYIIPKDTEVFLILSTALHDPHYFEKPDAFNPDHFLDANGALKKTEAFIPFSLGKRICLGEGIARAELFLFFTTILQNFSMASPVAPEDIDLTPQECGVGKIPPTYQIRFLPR
Kind of series: Inhibition of CYP2B6 (unknown origin). The class given is ADME.

For series [11], the target named is hERG (KCNH2) (Homo sapiens, UniProt Q12809). As to the kind of experiment: Inhibition of human ERG channel at 50 uM by patch clamp technique.
hERG (KCNH2), sequence (Q12809 whole entry): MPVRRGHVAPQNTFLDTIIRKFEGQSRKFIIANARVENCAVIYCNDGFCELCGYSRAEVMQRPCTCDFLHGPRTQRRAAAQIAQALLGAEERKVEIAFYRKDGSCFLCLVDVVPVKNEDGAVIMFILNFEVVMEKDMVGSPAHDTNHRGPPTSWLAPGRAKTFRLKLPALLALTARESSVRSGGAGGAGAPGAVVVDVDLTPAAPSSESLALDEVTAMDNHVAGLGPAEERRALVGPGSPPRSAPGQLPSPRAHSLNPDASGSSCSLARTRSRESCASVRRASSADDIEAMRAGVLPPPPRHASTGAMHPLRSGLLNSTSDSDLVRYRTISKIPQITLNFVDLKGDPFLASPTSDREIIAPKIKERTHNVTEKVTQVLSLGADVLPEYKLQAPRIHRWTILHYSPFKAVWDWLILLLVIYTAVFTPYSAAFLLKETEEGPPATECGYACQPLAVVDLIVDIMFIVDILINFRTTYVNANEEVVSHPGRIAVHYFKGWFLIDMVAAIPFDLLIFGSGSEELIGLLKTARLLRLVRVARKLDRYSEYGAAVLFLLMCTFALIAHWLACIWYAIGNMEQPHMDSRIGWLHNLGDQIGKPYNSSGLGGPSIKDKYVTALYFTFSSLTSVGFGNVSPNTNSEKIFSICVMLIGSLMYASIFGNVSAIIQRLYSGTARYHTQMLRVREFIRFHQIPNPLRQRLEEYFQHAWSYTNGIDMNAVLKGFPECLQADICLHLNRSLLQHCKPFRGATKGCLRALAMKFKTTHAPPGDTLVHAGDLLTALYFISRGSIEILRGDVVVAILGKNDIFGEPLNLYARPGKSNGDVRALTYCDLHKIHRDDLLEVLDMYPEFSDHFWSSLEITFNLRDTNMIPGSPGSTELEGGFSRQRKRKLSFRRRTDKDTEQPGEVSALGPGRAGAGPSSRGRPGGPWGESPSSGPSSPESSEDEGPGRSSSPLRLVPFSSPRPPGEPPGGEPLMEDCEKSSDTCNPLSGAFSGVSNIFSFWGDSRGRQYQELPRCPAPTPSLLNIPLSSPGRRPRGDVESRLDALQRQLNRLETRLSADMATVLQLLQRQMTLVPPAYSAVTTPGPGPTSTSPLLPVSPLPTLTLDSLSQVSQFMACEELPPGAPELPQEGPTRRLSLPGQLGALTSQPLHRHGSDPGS
Series [12] deals with T2, Cytochrome P450 2C8 (Homo sapiens, UniProt P10632).
T2 sequence (P10632 whole entry): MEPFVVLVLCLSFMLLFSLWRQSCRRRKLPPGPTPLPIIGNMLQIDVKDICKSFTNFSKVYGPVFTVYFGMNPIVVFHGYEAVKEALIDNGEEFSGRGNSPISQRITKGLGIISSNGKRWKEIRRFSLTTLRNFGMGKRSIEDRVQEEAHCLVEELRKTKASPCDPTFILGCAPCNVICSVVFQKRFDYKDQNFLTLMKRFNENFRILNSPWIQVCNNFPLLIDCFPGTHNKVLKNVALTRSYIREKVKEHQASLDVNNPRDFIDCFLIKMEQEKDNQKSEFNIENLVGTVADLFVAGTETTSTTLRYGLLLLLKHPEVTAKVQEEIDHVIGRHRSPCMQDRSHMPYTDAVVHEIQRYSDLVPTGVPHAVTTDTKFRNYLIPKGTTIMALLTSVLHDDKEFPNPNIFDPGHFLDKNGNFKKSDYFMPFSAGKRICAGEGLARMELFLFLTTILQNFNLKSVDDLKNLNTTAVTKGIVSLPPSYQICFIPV
As to the kind of experiment: Inhibition of CYP2C8 (unknown origin). It counts as ADME.

In series [13] the test system is NCI-H2009. Kind of series: Cytotoxicity against human NCI-H2009 cells. The class given is cell-based.
For series [14], the target named is Translocator protein (Homo sapiens, UniProt P30536). As to the kind of experiment: Inhibition of TSPO (unknown origin).
Translocator protein, sequence (P30536 whole entry): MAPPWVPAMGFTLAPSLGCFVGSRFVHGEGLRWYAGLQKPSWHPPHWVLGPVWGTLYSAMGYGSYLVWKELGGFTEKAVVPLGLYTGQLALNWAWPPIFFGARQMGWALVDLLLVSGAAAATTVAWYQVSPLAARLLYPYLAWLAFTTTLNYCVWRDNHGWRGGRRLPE
The test system of series [15] is Mus musculus. Kind of series: Neuroprotective activity in wild type C57BL/J6 mouse assessed as survival of newborn hippocampal neurons at 10 uM, icv administered for 7 days by BrdU staining-based microscopy relative to vehicle-treated control. It counts as functional, organism-based. The gist of the method: as §1
Series [16] in a line: Cytotoxicity against human HCC44 cells. The class given is cell-based.
The target in series [17] is T3, Cytochrome P450 1A2 (Homo sapiens, UniProt P05177).
T3 sequence (P05177 whole entry): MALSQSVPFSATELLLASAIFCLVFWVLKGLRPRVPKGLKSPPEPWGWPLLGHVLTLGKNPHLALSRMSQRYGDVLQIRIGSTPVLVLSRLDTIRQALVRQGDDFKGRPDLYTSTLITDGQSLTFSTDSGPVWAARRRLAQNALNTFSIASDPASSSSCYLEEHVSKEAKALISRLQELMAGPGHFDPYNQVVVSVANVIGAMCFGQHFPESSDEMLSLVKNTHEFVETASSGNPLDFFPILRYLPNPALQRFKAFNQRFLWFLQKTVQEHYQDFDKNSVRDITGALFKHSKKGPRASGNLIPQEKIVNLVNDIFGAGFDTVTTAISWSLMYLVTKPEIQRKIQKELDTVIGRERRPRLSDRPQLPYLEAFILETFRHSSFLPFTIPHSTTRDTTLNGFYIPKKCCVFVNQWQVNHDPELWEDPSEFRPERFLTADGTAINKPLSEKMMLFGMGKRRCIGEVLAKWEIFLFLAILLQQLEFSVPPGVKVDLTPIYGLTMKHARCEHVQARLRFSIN
Kind of series: Inhibition of CYP1A2 (unknown origin). The class given is ADME.

Molecules are shown by their SMILES. Calls of active or inactive are those of the source. The calls are words filed in the database; no cut-off is given here.

Cytochrome P450 3A4, sequence (P08684 whole entry): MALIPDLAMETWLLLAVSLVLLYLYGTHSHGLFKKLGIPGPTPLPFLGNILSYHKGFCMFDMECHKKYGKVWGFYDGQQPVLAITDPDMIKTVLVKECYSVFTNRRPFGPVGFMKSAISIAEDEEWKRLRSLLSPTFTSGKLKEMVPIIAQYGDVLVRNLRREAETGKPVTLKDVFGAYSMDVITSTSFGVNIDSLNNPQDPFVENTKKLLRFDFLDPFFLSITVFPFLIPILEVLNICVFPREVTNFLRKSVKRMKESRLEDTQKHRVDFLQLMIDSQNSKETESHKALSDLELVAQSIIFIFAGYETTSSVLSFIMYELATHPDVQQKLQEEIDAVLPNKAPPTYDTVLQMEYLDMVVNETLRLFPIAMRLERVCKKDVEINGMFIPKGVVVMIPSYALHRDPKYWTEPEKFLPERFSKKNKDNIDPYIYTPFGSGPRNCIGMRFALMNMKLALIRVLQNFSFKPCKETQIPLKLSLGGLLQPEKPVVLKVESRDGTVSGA
Cytochrome P450 2C19, sequence (P33261 whole entry): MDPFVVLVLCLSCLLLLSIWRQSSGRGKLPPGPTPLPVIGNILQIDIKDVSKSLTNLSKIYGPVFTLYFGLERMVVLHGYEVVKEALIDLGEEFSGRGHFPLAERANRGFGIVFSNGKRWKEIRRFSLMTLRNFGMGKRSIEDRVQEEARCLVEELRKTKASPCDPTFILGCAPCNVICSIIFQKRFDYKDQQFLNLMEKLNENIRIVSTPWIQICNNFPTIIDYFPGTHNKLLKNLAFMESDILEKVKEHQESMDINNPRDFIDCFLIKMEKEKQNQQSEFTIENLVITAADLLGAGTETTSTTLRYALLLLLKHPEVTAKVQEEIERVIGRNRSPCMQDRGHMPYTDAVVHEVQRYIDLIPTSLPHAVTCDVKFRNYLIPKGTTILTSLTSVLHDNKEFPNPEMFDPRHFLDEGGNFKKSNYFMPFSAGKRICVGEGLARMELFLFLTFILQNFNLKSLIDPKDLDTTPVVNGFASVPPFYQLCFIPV

In the case of `NCC(F)Cn1c2ccc(Br)cc2c2cc(Br)ccc21` (configuration not stated), the outcome in [1] was Active.

For `COc1cccc(NC[C@H](F)Cn2c3ccc(Br)cc3c3cc(Br)ccc32)n1`, in series [2], the fraction unbound is less than 0.01. In addition, the outcome in series [3], in [4] and in [15] was Active. The “inhibition (INH)” value in [5], in [7], in series [9], in [10] and in [12] was “Active” each time. The IC50 in series [6] was 1.9 µM; in series [8] it was greater than 10 µM; in [13], greater than 10 µM; in series [14] it was 0.35 µM; in series [16], greater than 10 µM; in series [17], 20 µM. In series [11], this compound gave an inhibition at 50 µM of less than 15%.
